SMILES strings stand for the structures.

Consider 17 molecules from ChEMBL document CHEMBL4052633, “Cinnamoylated chloroquine analogues: A new structural class of antimalarial agents” (Eur J Med Chem, 2017).

Data set [1] deals with Plasmodium falciparum. The data set can be described thus: Antimalarial activity against chloroquine sensitive Plasmodium falciparum 3D7 after 72 hrs by SYBR green 1 dye based fluorescence assay. In kind it is functional. Put shortly: (§1)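 Compounds dissolved in DMSO at 5 mg/mL (stock), then two-fold serial dilutions. Lysis buffer with 2x SYBR Green-I was added for 1 h at 37 °C. Fluorescence read at 485/530 nm. IC50 by logit regression of dose-response curves, triplicate.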

For data set [2], the system named is Plasmodium falciparum. The data set can be described thus: Antimalarial activity against chloroquine resistant Plasmodium falciparum K1 after 72 hrs by SYBR green 1 dye based fluorescence assay. In kind it is functional. Summed up:
as §1

Data set [3] is described as follows: (§2) Cytotoxicity against African green monkey Vero cells after 72 hrs by MTT assay. In kind it is cell-based. The conditions noted are these: chlorocebus sabaeus, Vero cells. Summed up:
(§3)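 Vero monkey kidney cells were exposed to a dilution series of test agents for 72 hour, with MTT as the detection reagent (modified Mosmann method). CC50 was derived by nonlinear regression of dose-response curves. Triplicate experiments.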

The nature of data set [4]: Selectivity index, ratio of CC50 for African green monkey Vero cells to IC50 for chloroquine sensitive Plasmodium falciparum 3D7. In kind it is toxicity. The conditions noted are these: for selectivity ratio: Vero cells, read-out: Ratio CC50/IC50; for Ratio CC50/IC50: vero. Put shortly: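 SI was computed as Vero CC50 (72 hour MTT, nonlinear regression) divided by the 3D7 IC50. SYBR Green-I lysis buffer was added for 1 hour, and fluorescence was read at 485/530 nm. Logit regression gave IC50.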

Data set [5] deals with Vero. Described as §2. Type of data set: cell-based. The conditions noted are these: chlorocebus sabaeus, vero, 72 h. Summed up:
as §3

[6] abbreviates: Plasmodium falciparum, 3D7, 72 h, read-out: IC50.
The mark [7] stands for this setting: Plasmodium falciparum, K1, 72 h, read-out: IC50.

`COc1ccc(/C=C/C(=O)c2ccc(OCC(O)CNCCNc3ccnc4cc(Cl)ccc34)cc2)cc1` (stereo unspecified): the 50% inhibitory concentration (IC50) in data set [1] (setting [6]) is 0.0473 µM; in data set [2] (setting [7]), 0.9 µM. For the same molecule, in data set [3], the CC50 at 72 h came to 8.03 µM. Moreover, the selectivity ratio in data set [4] is 170.
Take `Cc1ccc(/C=C/C(=O)NCCNc2ccnc3cc(Cl)ccc23)cc1`: the IC50 came out at 0.022 µM in data set [1] (setting [6]) and 0.048 µM in data set [2] (setting [7]). In addition, half-maximal cytotoxicity in data set [3] (CC50 at 72 h) was put at 4 µM. The selectivity ratio in data set [4] turned out to be 182.
Regarding `COc1cc(/C=C/C(=O)c2ccc(OCC3CO3)cc2)cc(OC)c1OC` (stereo unspecified), in data set [5], the CC50 entry was “Non-Toxic”. Further, the “Ratio CC50/IC50” value in data set [4] is on record as “Not Active”.
Regarding `O=C(COc1ccccc1C(=O)/C=C/c1ccc(Cl)cc1)NCCNc1ccnc2cc(Cl)ccc12`, the half-maximal inhibitory concentration (IC50) worked out at 0.255 µM in data set [1] (setting [6]) and 0.253 µM in data set [2] (setting [7]). Moreover, in data set [3], the midpoint of cytotoxicity, the CC50 at 72 h, lay at 4.98 µM. The selectivity ratio in data set [4] came to 19.5.
For `O=C(/C=C/c1ccco1)NCCNc1ccnc2cc(Cl)ccc12`, the values for the half-inhibitory concentration (IC50) in data set [1] (setting [6]) and in data set [2] (setting [7]) were 0.094 µM and 0.101 µM, respectively. Besides, the CC50 at 72 h in data set [3] was 629 µM. Moreover, in data set [4], the selectivity ratio was 6700.
In the case of `COc1ccc(/C=C/C(=O)NCCNc2ccnc3cc(Cl)ccc23)cc1`, the values for the half-inhibitory concentration (IC50) in data set [1] (setting [6]) and in data set [2] (setting [7]) were 0.0134 µM and 0.0594 µM, respectively. For the same molecule, the half-maximal cytotoxic concentration (CC50) at 72 h in data set [3] stood at 20.6 µM. Moreover, the selectivity ratio in data set [4] was found to be 1530.
As to `COc1ccc(/C=C/C(=O)c2ccccc2OCC(=O)NCCNc2ccnc3cc(Cl)ccc23)cc1`, the results for the concentration for half-maximal inhibition (IC50) in data set [1] (setting [6]) and in data set [2] (setting [7]) were 0.134 µM and 0.148 µM, respectively. In data set [3], this molecule showed a CC50 at 72 h of 25 µM. The selectivity ratio in data set [4] came out at 186.
Turning to `COc1cc(/C=C/C(=O)c2ccc(OCC(O)CNCCNc3ccnc4cc(Cl)ccc34)cc2)cc(OC)c1OC` (stereo unspecified), the half-inhibitory concentration (IC50) in data set [1] (setting [6]) came out at 0.0135 µM; in data set [2] (setting [7]) it was 0.8 µM. The molecule also came in with a cytotoxic concentration (CC50) at 72 h in data set [3] of 1.91 µM. The selectivity ratio in data set [4] was found to be 142.
For the molecule `COc1cc(/C=C/C(=O)c2ccc(OCC(O)CNc3ccc4c(c3)OCO4)cc2)cc(OC)c1OC` (stereo unspecified), the IC50 result in data set [1] and in data set [2] was “Not Active” throughout. Also, the half-maximal cytotoxic concentration (CC50) result in data set [5] is given as “Non-Toxic”. Also, the “Ratio CC50/IC50” value in data set [4] is “Not Active”.
As to `O=C(/C=C/c1ccc(Cl)cc1)NCCNc1ccnc2cc(Cl)ccc12`, the concentration for half-maximal inhibition (IC50) in data set [1] (setting [6]) was found to be 0.0194 µM; in data set [2] (setting [7]), 0.0441 µM. This molecule displayed a CC50 at 72 h in data set [3] of 6.93 µM. Besides, the selectivity ratio in data set [4] stood at 357.
Take `COc1ccc(/C=C/C(=O)c2ccccc2OCC(=O)NCCNc2ccnc3cc(Cl)ccc23)cc1OC`: the IC50 in data set [1] (setting [6]) was 0.0961 µM; in data set [2] (setting [7]), 0.134 µM. Half-maximal cytotoxicity in data set [3] (CC50 at 72 h) was put at 5.31 µM. Further, in data set [4], the selectivity ratio amounted to 55.3.
In the case of `CC(=O)c1ccccc1OCC(=O)NCCNc1ccnc2cc(Cl)ccc12`, the values for the IC50 in data set [1] (setting [6]) and in data set [2] (setting [7]) were 0.0104 µM and 1.3 µM, respectively. The half-maximal cytotoxic concentration (CC50) at 72 h in data set [3] turned out to be 106 µM. The selectivity ratio in data set [4] came out at 10200.
Take `COc1ccc(/C=C/C(=O)NCCNc2ccnc3cc(Cl)ccc23)cc1OC`: the IC50 in data set [1] (setting [6]) was 0.0142 µM; in data set [2] (setting [7]), 0.157 µM. The molecule further registered a cytotoxic concentration (CC50) at 72 h in data set [3] of 5.6 µM. For the same molecule, the selectivity ratio in data set [4] turned out to be 396.
For the molecule `COc1cc(/C=C/C(=O)c2ccccc2OCC(=O)NCCNc2ccnc3cc(Cl)ccc23)cc(OC)c1OC`, the IC50 in data set [1] (setting [6]) stood at 0.0691 µM; in data set [2] (setting [7]) it was 0.224 µM. The molecule further registered a half-maximal cytotoxic concentration (CC50) at 72 h in data set [3] of 3.92 µM. The selectivity ratio in data set [4] came out at 56.7.
The corresponding values for `COc1ccc(/C=C/C(=O)c2ccc(OCC(O)CNCCNc3ccnc4cc(Cl)ccc34)cc2)cc1OC` (stereo unspecified) are 0.0799 µM, 0.229 µM, 10.2 µM and 128.
On to `COc1cc(OC)c(OC)cc1/C=C/C(=O)NCCNc1ccnc2cc(Cl)ccc12`, for which the IC50 in data set [1] (setting [6]) was 0.0213 µM; in data set [2] (setting [7]), 0.143 µM. The molecule also yielded a cytotoxic concentration (CC50) at 72 h in data set [3] of 16.1 µM. In addition, the selectivity ratio in data set [4] was found to be 756.
Regarding `COc1cc(OC)c(OC)cc1/C=C/C(=O)c1ccccc1OCC(=O)NCCNc1ccnc2cc(Cl)ccc12`, the IC50 in data set [1] (setting [6]) is 0.0941 µM; in data set [2] (setting [7]), 0.161 µM. Besides, in data set [3], the CC50 at 72 h was determined as 12.2 µM. The selectivity ratio in data set [4] was 130.

The term IC50 denotes the concentration that inhibits the measured activity by half. Usually CC50 stands for the concentration giving 50% cytotoxicity.
